Usually viability stands for a read-out of living cells in per cent, often relative to untreated cells. Broadly, the inhibition is the drop in the measured response relative to a control, in per cent.

SMILES strings stand for the structures. The source made the active and inactive calls. Cut-off read from the data, not from the text of the source, unless noted: active = inhibition above about 30%; inactive = the rest.

Assay [1] in a line: Her2 expression decrease, cell viability multiplex – SKBR3 breast tumor cells, AlphaScreen, ATP viability, primary screen (AID 461;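 active = Her2 level under about 52% in both replicate screens, with viability over 70% of control, limit read from the data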;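 for Her2 level: lower value means less Her2 protein in the cells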;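 for viability: percent of carrier control wells set as 100% viability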). As to conditions: SKBR3 Her2 protein level, 18-24 h, measured here: SKBR3 viability, ATP luminescence, at 10 µM. Background: In Alpha technology, singlet oxygen from a donor bead excites a nearby acceptor bead.
The target in assay [2] is Receptor tyrosine-protein kinase erbB-2 (Homo sapiens) (UniProt P04626). The assay is described as above. Particulars: 18-24 h, at 10 µM, stronger effect = lower value.
Receptor tyrosine-protein kinase erbB-2 (Homo sapiens), sequence (P04626 whole entry, looked up): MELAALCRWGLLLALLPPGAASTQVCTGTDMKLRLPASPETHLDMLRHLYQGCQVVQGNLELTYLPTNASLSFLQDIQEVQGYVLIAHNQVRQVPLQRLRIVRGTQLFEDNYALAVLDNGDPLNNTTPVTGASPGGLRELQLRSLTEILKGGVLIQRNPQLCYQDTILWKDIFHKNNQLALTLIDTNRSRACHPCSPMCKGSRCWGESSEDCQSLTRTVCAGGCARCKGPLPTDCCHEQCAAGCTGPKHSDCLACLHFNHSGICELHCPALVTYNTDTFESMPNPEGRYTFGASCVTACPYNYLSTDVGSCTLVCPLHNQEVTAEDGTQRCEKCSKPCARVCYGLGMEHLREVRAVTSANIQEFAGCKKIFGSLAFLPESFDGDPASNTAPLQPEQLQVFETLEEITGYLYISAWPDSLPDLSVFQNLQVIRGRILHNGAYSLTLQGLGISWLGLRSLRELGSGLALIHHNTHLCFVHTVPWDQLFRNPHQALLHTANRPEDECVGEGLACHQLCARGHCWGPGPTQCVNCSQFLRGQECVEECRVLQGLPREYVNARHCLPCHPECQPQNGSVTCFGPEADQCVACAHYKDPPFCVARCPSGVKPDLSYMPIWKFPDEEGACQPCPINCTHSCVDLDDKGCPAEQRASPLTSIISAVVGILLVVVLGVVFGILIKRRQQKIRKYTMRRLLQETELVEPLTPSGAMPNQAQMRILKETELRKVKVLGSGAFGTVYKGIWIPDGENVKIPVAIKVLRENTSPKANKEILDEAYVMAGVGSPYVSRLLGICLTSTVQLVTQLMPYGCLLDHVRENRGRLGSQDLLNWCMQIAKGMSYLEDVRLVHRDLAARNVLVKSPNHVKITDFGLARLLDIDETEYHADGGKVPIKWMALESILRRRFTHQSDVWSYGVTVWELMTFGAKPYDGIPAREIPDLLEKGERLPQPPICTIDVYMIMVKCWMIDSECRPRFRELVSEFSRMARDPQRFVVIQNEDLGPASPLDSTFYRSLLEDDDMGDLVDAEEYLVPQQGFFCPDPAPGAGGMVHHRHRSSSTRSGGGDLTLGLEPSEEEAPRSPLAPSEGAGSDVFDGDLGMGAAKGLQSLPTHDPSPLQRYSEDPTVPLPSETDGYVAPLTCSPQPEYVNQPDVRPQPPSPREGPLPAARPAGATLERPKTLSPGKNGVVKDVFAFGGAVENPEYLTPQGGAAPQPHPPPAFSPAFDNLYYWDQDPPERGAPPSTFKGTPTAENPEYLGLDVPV
Assay [3] can be described thus: reduced viability of SK-BR-3 breast cancer cells – cell-based, 24 h, human, pilot screen (AID 572;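 active = viability at or below 10% of carrier control in both of two separate runs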;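 note: compound exposure lasted between 18 and 24 h rather than exactly 24 h; 100% = carrier-treated control wells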). As to conditions: SK-BR-3 viability, CellTiter-Glo luminescence, at 10 µM, stronger effect = lower value. (ATP-based viability assays read luminescence as a measure of living cells.)
A short description of assay [4]: HUVEC growth inhibition – cell-based, human, primary screen (AID 575;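 active = viability at or below 30% in both replicate assays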;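 note: 100% = median of untreated cell wells with 0.1% DMSO on each plate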). As to conditions: HUVEC proliferation, CellTiter-Glo luminescence, 72 h; at 10 µM; stronger effect = lower value. In a few lines: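 Test system: HUVEC primary cells. Quantity: 1250 endothelial cells in each well. Dosing: single-point 10 µM, DMSO 0.1% final. Incubation: 72 h treatment at 37 °C. Measured by: CTG luminescence. Control set: DMSO cell controls and MePR drug controls. Plate: collagen-coated 384-well format.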

Assay [5] can be described thus: H69AR cell proliferation blockers – human, duplicate replicates, primary screen (AID 580;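 active = viability at or under a set limit in both replicates, limit being median viability minus 3 SD, cut at about 48% in these data, passing the limit was not always enough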;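 note: 100% = mean luminescence of untreated wells and 0% = no signal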). As to conditions: H69AR lung tumor cells viability, ATP luminescence, 72 h; at 10 µM; stronger effect = lower value.
Assay [6] is described as follows: MRP1 drug-resistance reversers in H69AR cells – cell-based, doxorubicin co-treatment, pilot screen (AID 601;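 active = viability loss from added drug above about 55%, and viability with drug at most 40%, in both replicates, limit read from the data, passing the limit was not always enough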). Particulars: CellTiter-Glo, 72 h, at 10 µM; for differential viability (reversal): stronger effect = higher value.
Assay [7] in a line: yeast transport mutant growth inhibition pilot in 384-well plates, post-Golgi transport modulator project (AID 636; in the data active = inhibition above about 31%). Particulars: absorbance 615 nm, about 18 h, stronger effect = higher value.
A short description of assay [8]: growth suppression of yeast trafficking mutant, preliminary HTS, modulators of trafficking downstream of Golgi apparatus project, 1536-format plate, OD 615 nm (AID 637). Particulars: yeast transport mutant growth, absorbance 615 nm, 18 h; stronger effect = higher value.
The mark [9] stands for this setting: H69AR cells + 2 uM doxorubicin, measured here: viability with 2 uM doxorubicin, stronger effect = lower value.
The mark [10] stands for this setting: H69AR cells, compound alone cytotoxicity.

With `CNC(=O)CN(c1cc(C)ccc1OC)S(=O)(=O)c1ccc(C)cc1`, the viability in assay [1] is 93%; in assay [3], 93% (inactive); in assay [4] it was 108% (inactive); in assay [5] it was 103% (inactive); in assay [6] (setting [9]), 100%; in assay [6] (setting [10]) it was 103%. Besides, the Her2 level in assay [2] is 113% (inactive). For the same molecule, the differential viability (reversal) in assay [6] (H69AR cells + 2 uM doxorubicin) was 2.79% (inactive). Besides, the inhibition in assay [7] was -2.93% (inactive); in assay [8], -7.58% (inactive).
On to `CC(C)NC(=O)CSc1nnc(-c2ccc(C(C)(C)C)cc2)n1C`, for which the viability in assay [1] was 95%; in assay [3], 95% (inactive); in assay [4] it was 71.5% (inactive); in assay [5], 103% (inactive); in assay [6] (setting [9]) it was 91.4%; in assay [6] (setting [10]), 103%. In addition, the Her2 level in assay [2] is 82% (inactive). Besides, the differential viability (reversal) in assay [6] (H69AR cells + 2 uM doxorubicin) is 11.6% (inactive). Moreover, the results for the inhibition in assay [7] and in assay [8] were -2.24% (inactive) and -3.65% (inactive), respectively.
`COc1cc(S(=O)(=O)N2CCOCC2)ccc1NC(=O)COC(=O)c1ccccn1`: the viability in assay [1] was 114%; in assay [3] it was 114% (inactive); in assay [4], 85.8% (inactive); in assay [5], 84.8% (inactive); in assay [6] (setting [9]), 97.6%; in assay [6] (setting [10]), 84.8%. Also, the Her2 level in assay [2] was 92% (inactive). The differential viability (reversal) in assay [6] (H69AR cells + 2 uM doxorubicin) was -12.8% (inactive). The figures for the inhibition in assay [7] and in assay [8] were -6.71% (inactive) and -0.18% (inactive), respectively.
Take `C=CCn1c(-c2ccccc2)c[nH]c1=S`: the viability is 91% in assay [1]; 91% (inactive) in assay [3]; 114% (inactive) in assay [4]; 99.9% (inactive) in assay [5]; 77.5% in assay [6] (setting [9]); 99.9% in assay [6] (setting [10]). Further, the Her2 level in assay [2] is 92.5% (inactive). The differential viability (reversal) in assay [6] (H69AR cells + 2 uM doxorubicin) was 22.4% (inactive). Also, the inhibition in assay [7] is -5.84% (inactive); in assay [8] it was 0.16% (inactive).
`C=CCN1C(=O)C2(C(C#N)=C(N)Oc3n[nH]c(CCC)c32)c2ccccc21` (stereo not given): the viability in assay [1] is 108%; in assay [3], 108% (inactive); in assay [4], 100% (inactive); in assay [5], 87.8% (inactive); in assay [6] (setting [9]) it was 84.8%; in assay [6] (setting [10]), 87.8%. For the same molecule, in assay [2], the Her2 level was 103% (inactive). In addition, the differential viability (reversal) in assay [6] (H69AR cells + 2 uM doxorubicin) was 2.95% (inactive). Further, the inhibition in assay [7] is -4.55% (inactive); in assay [8], 0% (inactive).
On to `CCOC(=O)N1CCN(C(=O)CN2C(=O)COc3ccc(C)cc32)CC1`, for which the viability in assay [1] is 98%; in assay [3] it was 98% (inactive); in assay [4], 95.7% (inactive); in assay [5], 94.2% (inactive); in assay [6] (setting [9]), 92.3%; in assay [6] (setting [10]) it was 94.2%. Also, the Her2 level in assay [2] was 94.5% (inactive). Moreover, in assay [6] (H69AR cells + 2 uM doxorubicin), the differential viability (reversal) is 1.89% (inactive). Besides, the inhibition in assay [7] is -2.89% (inactive); in assay [8], 6% (inactive).
For the molecule `CCC(=O)Nc1ccc(F)c(Cl)c1`, the viability in assay [1] is 108%; in assay [3] it was 108% (inactive); in assay [4] it was 97.9% (inactive); in assay [5], 94.7% (inactive); in assay [6] (setting [9]) it was 91.1%; in assay [6] (setting [10]) it was 94.7%. Besides, the Her2 level in assay [2] was 99% (inactive). Besides, the differential viability (reversal) in assay [6] (H69AR cells + 2 uM doxorubicin) was 3.67% (inactive). Moreover, the inhibition in assay [7] was -6.53% (inactive); in assay [8], 3.71% (inactive).
For the molecule `COc1cc(OC)cc(OCC(O)Cn2cnc(-c3ccccc3)c2)c1` (stereo not given), the viability was 90% in assay [1]; 90% (inactive) in assay [3]; 88% (inactive) in assay [4]; 83.8% (inactive) in assay [5]; 95.2% in assay [6] (setting [9]); 83.8% in assay [6] (setting [10]). The Her2 level in assay [2] was 84% (inactive). Moreover, in assay [6] (H69AR cells + 2 uM doxorubicin), the differential viability (reversal) is -11.4% (inactive). In addition, the inhibition was 3.64% (inactive) in assay [7] and -2.13% (inactive) in assay [8].
For the molecule `CCOC(=O)N1CCC(NC(=O)c2ccc3c(c2)N(C)CCS3)CC1`, the viability was 87% in assay [1]; 87% (inactive) in assay [3]; 109% (inactive) in assay [4]; 92.2% (inactive) in assay [5]; 83.9% in assay [6] (setting [9]); 92.2% in assay [6] (setting [10]). The Her2 level in assay [2] is 92.5% (inactive). For the same molecule, the differential viability (reversal) in assay [6] (H69AR cells + 2 uM doxorubicin) was 8.3% (inactive). For the same molecule, the inhibition in assay [7] is -4.21% (inactive); in assay [8], 4.92% (inactive).
For the molecule `CC(=O)N1CCc2cc(S(=O)(=O)NC(C(=O)NCc3ccccc3)C(C)C)ccc21` (stereo not given), the viability in assay [1] is 97%; in assay [3], 97% (inactive); in assay [4], 94.6% (inactive); in assay [5], 102% (inactive); in assay [6] (setting [9]), 90.1%; in assay [6] (setting [10]) it was 102%. For the same molecule, in assay [2], the Her2 level was 95.5% (inactive). The differential viability (reversal) in assay [6] (H69AR cells + 2 uM doxorubicin) was 12.1% (inactive). The figures for the inhibition in assay [7] and in assay [8] were -2.5% (inactive) and -10% (inactive), respectively.
Take `CCn1c(C)nc2cc(C(=O)OCCC(F)(F)F)ccc21`: the viability is 100% in assay [1]; 100% (inactive) in assay [3]; 108% (inactive) in assay [4]; 89.8% (inactive) in assay [5]; 93.7% in assay [6] (setting [9]); 89.8% in assay [6] (setting [10]). In addition, in assay [2], the Her2 level was 112% (inactive). The differential viability (reversal) in assay [6] (H69AR cells + 2 uM doxorubicin) is -3.94% (inactive). Besides, the inhibition in assay [7] is -2.44% (inactive); in assay [8], 7.67% (inactive).
As for `O=C(Nc1cccc(Cl)c1)N1CCN(c2ncccn2)CC1`, the viability is 100% in assay [1]; 100% (inactive) in assay [3]; 124% (inactive) in assay [4]; 104% (inactive) in assay [5]; 86.7% in assay [6] (setting [9]); 104% in assay [6] (setting [10]). For the same molecule, in assay [2], the Her2 level is 94.5% (inactive). Also, the differential viability (reversal) in assay [6] (H69AR cells + 2 uM doxorubicin) is 17.4% (inactive). The figures for the inhibition in assay [7] and in assay [8] were 0.27% (inactive) and -6.51% (inactive), respectively.
In the case of `CCCC(=O)N=C1SC2CS(=O)(=O)CC2N1c1ccc(CC)cc1` (stereo not given), the viability is 97.5% in assay [1]; 97.5% (inactive) in assay [3]; 83.2% (inactive) in assay [4]; 93.2% (inactive) in assay [5]; 85.4% in assay [6] (setting [9]); 93.2% in assay [6] (setting [10]). Further, in assay [2], the Her2 level was 80% (inactive). In addition, the differential viability (reversal) in assay [6] (H69AR cells + 2 uM doxorubicin) is 7.88% (inactive). For the same molecule, the values for the inhibition in assay [7] and in assay [8] were -5.33% (inactive) and 3.61% (inactive), respectively.
For `Cc1ccc(Br)cc1S(=O)(=O)N1CCN(c2ccccc2)CC1`, the viability was 93.5% in assay [1]; 93.5% (inactive) in assay [3]; 76.2% (inactive) in assay [4]; 79.4% (inactive) in assay [5]; 84.5% in assay [6] (setting [9]); 79.4% in assay [6] (setting [10]). Besides, the Her2 level in assay [2] was 116% (inactive). Besides, the differential viability (reversal) in assay [6] (H69AR cells + 2 uM doxorubicin) is -5.03% (inactive). The inhibition in assay [7] was 1.17% (inactive); in assay [8], -8.5% (inactive).
Turning to `CCn1c(SCC(=O)Nc2ccc(C(C)=O)cc2)nc2ccccc21`, the viability in assay [1] is 90%; in assay [3] it was 90% (inactive); in assay [4], 57% (inactive); in assay [5], 83.1% (inactive); in assay [6] (setting [9]), 86.7%; in assay [6] (setting [10]) it was 83.1%. Also, the Her2 level in assay [2] was 77% (inactive). For the same molecule, in assay [6] (H69AR cells + 2 uM doxorubicin), the differential viability (reversal) is -3.56% (inactive). Moreover, the inhibition in assay [7] is -1.45% (inactive); in assay [8], -3.45% (inactive).
As to `CCOC(=O)c1c(NC(=O)c2nn(CC)cc2Br)c(C#N)cn1-c1ccccc1`, the viability was 78% in assay [1]; 78% (inactive) in assay [3]; 62.5% (inactive) in assay [4]; 74.8% (inactive) in assay [5]; 72.2% in assay [6] (setting [9]); 74.8% in assay [6] (setting [10]). Further, the Her2 level in assay [2] is 90% (inactive). Besides, the differential viability (reversal) in assay [6] (H69AR cells + 2 uM doxorubicin) is 2.55% (inactive). Also, the inhibition in assay [7] is -4.61% (inactive); in assay [8], -6.17% (inactive).

The values are drawn from PubChem BioAssay.
